How the values were obtained:
[1] = tested on: Mouse; test: concentration in plasma after dosing; settings: 2 h; dosed: 2-Hydroxy-4-methoxybenzophenone; 50 mg/kg; iv; Female; B6C3F1
[2] = tested on: Mouse; test: concentration in plasma after dosing; settings: 2 h; dosed: 2-Hydroxy-4-methoxybenzophenone; 250 mg/kg; oral; Male; B6C3F1
[3] = tested on: Rat; test: concentration in plasma after dosing; settings: 0.25 h; dosed: 2-Hydroxy-4-methoxybenzophenone; 500 mg/kg; oral; Female; F344
[4] = tested on: Rat; test: concentration in plasma after dosing; settings: dosed: 2-Hydroxy-4-methoxybenzophenone, 100 mg/kg, oral, Male, F344
[5] = tested on: Mouse; test: concentration in plasma after dosing; settings: 3 h; dosed: 2-Hydroxy-4-methoxybenzophenone; 250 mg/kg; oral; Male; B6C3F1
[6] = tested on: Mouse; test: concentration in plasma after dosing; settings: 2 h; dosed: 2-Hydroxy-4-methoxybenzophenone; 250 mg/kg; oral; Male; B6C3F1; remark: listed apart in the source
[7] = tested on: Rat; test: concentration in plasma after dosing; settings: dosed: 2-Hydroxy-4-methoxybenzophenone, 8 mg/kg, iv, Female, F344
[8] = tested on: Rat; test: concentration in plasma after dosing; settings: 0.5 h; dosed: Nitrite; 80 mg/kg; oral; Female; F344
[9] = tested on: Rat; test: concentration in plasma after dosing; settings: 2 min; dosed: Nitrite; 20 mg/kg; iv; Male; F344
[10] = tested on: Rat; test: concentration in plasma after dosing; settings: 20 min; dosed: Nitrite; 20 mg/kg; iv; Male; F344
[11] = tested on: Rat; test: concentration in liver after dosing; settings: 6 h; dosed: Perfluorooctanoic acid; 12 mg/kg; oral; Male; Harlan Sprague Dawley
[12] = tested on: Rat; test: concentration in liver after dosing; settings: 0.5 h; dosed: Fluorotelomer alcohol 8+2; 24 mg/kg; oral; Male; Harlan Sprague Dawley
[13] = tested on: Rat; test: concentration in kidney after dosing; settings: 12 h; dosed: Perfluorooctanoic acid; 12 mg/kg; oral; Male; Harlan Sprague Dawley
[14] = tested on: Rat; test: concentration in kidney after dosing; settings: 1200 h; dosed: Perfluorooctanoic acid; 12 mg/kg; oral; Male; Harlan Sprague Dawley
[15] = tested on: Rat; test: concentration in plasma after dosing; settings: dosed: 678-39-7, 12 mg/kg, iv, Male, F344
[16] = tested on: Rat; test: concentration in liver after dosing; settings: 12 h; dosed: Perfluorooctanoic acid; 80 mg/kg; oral; Female; Harlan Sprague Dawley
[17] = tested on: Rat; test: concentration in plasma after dosing; settings: dosed: 678-39-7, 40 mg/kg, iv, Male, F344
[18] = tested on: Rat; test: concentration in liver after dosing; settings: 1 h; dosed: Fluorotelomer alcohol 8+2; 24 mg/kg; oral; Male; Harlan Sprague Dawley
[19] = tested on: Rat; test: concentration in liver after dosing; settings: 0.5 h; dosed: Potassium Perfluorobutane Sulfonate; 20 mg/kg; oral; Female; Harlan Sprague Dawley
[20] = tested on: Rat; test: concentration in kidney after dosing; settings: 1 h; dosed: Potassium Perfluorobutane Sulfonate; 20 mg/kg; oral; Female; Harlan Sprague Dawley
[21] = tested on: Rat; test: concentration in plasma after dosing; settings: 1.5 h; dosed: Potassium Perfluorobutane Sulfonate; 4 mg/kg; iv; Male; F344
[22] = tested on: mouse; test: concentration in blood after dosing; settings: dosed: benzo[a]pyrene, 15 mg/kg, oral, C57BL/6J
Procedure, shortened: (§1)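 Sampling and analytical methods are those of each source and frequently went unreported. The concentration-versus-time and amount-versus-time points were compiled from published in vivo toxicokinetic studies and two structured collections. Most were digitised from plot screenshots with WebPlotDigitizer, with others copied from tables, in the reported units.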

[23] = tested on: human; test: concentration in blood after dosing
Procedure, shortened: as §1

COc1ccc(C(=O)c2ccccc2)c(O)c1 [2-Hydroxy-4-methoxybenzophenone]
Settings	concentration in plasma [ng/mL]
[1]	317
[2]	55.1
[3]	1730
[5]	45.1
[6]	34

concentration in plasma [ng/mL]
Settings	0.25 h	2 h	3 h	4 h	10 min
[4]	218	–	6.64	28.5	106
[7]	–	78.6	–	–	3030

O=N[O-] [Nitrite]
Settings	concentration in plasma [ng/mL]
[8]	8900
[9]	15100
[10]	7600

O=C(O)C(F)(F)C(F)(F)C(F)(F)C(F)(F)C(F)(F)C(F)(F)C(F)(F)F [Perfluorooctanoic acid]
Settings	concentration in kidney [ng/g]	concentration in liver [ng/g]
[11]	–	57200
[12]	–	300
[13]	26900	–
[14]	695	–
[16]	–	64300
[18]	–	535

concentration in plasma [ng/mL]
Settings	0.25 h	1 h	6 h	24 h
[15]	–	378	480	–
[17]	671	–	1310	819

O=S(=O)([O-])C(F)(F)C(F)(F)C(F)(F)C(F)(F)F.[K+] [Potassium Perfluorobutane Sulfonate]
Settings	concentration in kidney [ng/g]	concentration in liver [ng/g]	concentration in plasma [ng/mL]
[19]	–	51300	–
[20]	19300	–	–
[21]	–	–	1850

c1ccc2c(c1)cc1ccc3cccc4ccc2c1c34 [benzo[a]pyrene]
[22]
Settings	concentration in blood [ng/mL]
0.4576 h	68.9
0.4733 h	61
0.9942 h	148
1.01 h	190
1.436 h	196
1.452 h	276
1.957 h	239
1.989 h	253
3.014 h	282
3.046 h	85
4.04 h	258
4.072 h	15.5
4.94 h	8.52
5.934 h	6.45
6.013 h	252
9.028 h	65.1
11.99 h	18.4
14.99 h	6.86

CC(C)(C)O [tert-butyl alcohol]
[23], inhalation, duration: 4 hr
Settings	concentration in blood [nM]
1.944 h, dosed: methyl tert-butyl ether, 4.5 ppm	1930
1.995 h, dosed: methyl tert-butyl ether, 38.7 ppm	22200
2.028 h, dosed: ethyl tert-butyl ether, 40.6 ppm	12800
2.045 h, dosed: ethyl tert-butyl ether, 4.5 ppm	1690
3.934 h, dosed: methyl tert-butyl ether, 4.5 ppm	1730
3.985 h, dosed: methyl tert-butyl ether, 38.7 ppm	17800
4.023 h, dosed: ethyl tert-butyl ether, 4.5 ppm	1620
4.023 h, dosed: ethyl tert-butyl ether, 40.6 ppm	11000
5.95 h, dosed: methyl tert-butyl ether, 4.5 ppm	1580
6.001 h, dosed: methyl tert-butyl ether, 38.7 ppm	12500
6.034 h, dosed: ethyl tert-butyl ether, 4.5 ppm	1170
6.034 h, dosed: ethyl tert-butyl ether, 40.6 ppm	9280
7.952 h, dosed: methyl tert-butyl ether, 4.5 ppm	917
7.96 h, dosed: ethyl tert-butyl ether, 4.5 ppm	1100
7.977 h, dosed: ethyl tert-butyl ether, 40.6 ppm	8400
8.017 h, dosed: methyl tert-butyl ether, 38.7 ppm	10000
9.972 h, dosed: ethyl tert-butyl ether, 4.5 ppm	771
9.972 h, dosed: ethyl tert-butyl ether, 40.6 ppm	6190
10.03 h, dosed: methyl tert-butyl ether, 38.7 ppm	8310
11.93 h, dosed: ethyl tert-butyl ether, 4.5 ppm	905
11.98 h, dosed: ethyl tert-butyl ether, 40.6 ppm	5880
12.05 h, dosed: methyl tert-butyl ether, 38.7 ppm	5730
18 s, dosed: methyl tert-butyl ether, 4.5 ppm	2660
20 s, dosed: methyl tert-butyl ether, 38.7 ppm	21800
23.91 h, dosed: ethyl tert-butyl ether, 40.6 ppm	2670
23.99 h, dosed: methyl tert-butyl ether, 38.7 ppm	1140
61 s, dosed: ethyl tert-butyl ether, 4.5 ppm	1870
61 s, dosed: ethyl tert-butyl ether, 40.6 ppm	14300

[23], dosed: methyl tert-butyl ether, oral
Settings	concentration in blood [nM]
0.9669 h, 5 mg	463
1.015 h, 15 mg	1880
1.979 h, 15 mg	1700
1.982 h, 5 mg	430
2.968 h, 15 mg	1580
2.972 h, 5 mg	391
3.958 h, 15 mg	1510
3.961 h, 5 mg	370
5.915 h, 5 mg	318
5.962 h, 15 mg	1230
7.92 h, 5 mg	290
7.966 h, 15 mg	983
9.925 h, 5 mg	236
9.97 h, 15 mg	937
11.95 h, 15 mg	806
12.01 h, 5 mg	199
23.95 h, 15 mg	268
23.99 h, 5 mg	53.5
